Results from ChEMBL document CHEMBL2203212, “Peptides and Pseudopeptides as SIRT6 Deacetylation Inhibitors” (ACS Med Chem Lett, 2012).
Calls of active or inactive are those of the source. The rule behind the calls is not given here. Square brackets hold non-standard residues; d marks the D form. Peptide text beside a SMILES is read from it. Lys(Thioacetyl) = CC(=S)NCCCC[C@H](N)C(=O)O

Key:
[1] = biological target: T1, NAD-dependent protein deacylase sirtuin-6 (Homo sapiens, UniProt Q8N6T7); assay: Inhibition of human recombinant SIRT6 assessed as 7-amino-4-methylcoumarin labelled Arg-His-Lys-Lys(epsilon-acetyl) substrate deacetylation at 200 uM after 90 mins by Fluor-de-Lys assay
Method in brief: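 Single-point screen at 200 μM in a commercial in vitro SIRT6 deacetylation activity kit with Fluor de Lys fluorescence read-out, reported as percent inhibition of deacetylation.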

[2] = biological target: T1, NAD-dependent protein deacylase sirtuin-6; assay: Inhibition of N-terminal His-tagged human recombinant SIRT6 (13 to 308) expressed in Escherichia coli Rosetta2 cells assessed as FdL-1 peptide substrate deacetylation at 100 uM after 45 mins by Fluor-de-Lys assay
[3] = biological target: T1, NAD-dependent protein deacylase sirtuin-6; assay: Inhibition of human recombinant SIRT6 assessed as 7-amino-4-methylcoumarin labelled Arg-His-Lys-Lys(epsilon-acetyl) substrate deacetylation after 90 mins by Fluor-de-Lys assay
Method in brief: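 Commercial in vitro SIRT6 deacetylation kit with Fluor de Lys read-out. The IC50 was determined in two separate runs, each in triplicate, and reported as the average of the six measurements.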

T1 sequence (Q8N6T7 whole entry): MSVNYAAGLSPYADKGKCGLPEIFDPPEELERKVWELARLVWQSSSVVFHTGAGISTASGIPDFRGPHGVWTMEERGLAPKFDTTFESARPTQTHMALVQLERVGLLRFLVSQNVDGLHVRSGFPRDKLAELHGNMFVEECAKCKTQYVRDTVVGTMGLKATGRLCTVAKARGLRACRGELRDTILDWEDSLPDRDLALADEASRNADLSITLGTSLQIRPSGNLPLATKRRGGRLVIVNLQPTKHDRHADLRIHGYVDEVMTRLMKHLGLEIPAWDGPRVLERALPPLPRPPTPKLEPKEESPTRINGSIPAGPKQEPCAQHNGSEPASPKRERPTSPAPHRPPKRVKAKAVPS

SMILES	inhibition [1]	inhibition [2] [%]	IC50 [3] [µM]
CC(=S)NCCCC[C@H](NC(=O)[C@@H]1CCCN(C(=O)OC(C)(C)C)C1)C(=O)N[C@@H](C)C(=O)O	Active		
CC(=S)NCCCC[C@H](NC(=O)OCc1ccccc1)C(=O)NC1CCCCC1	Active		
CC(=O)N[C@@H](C)C(=O)N[C@@H](CCCCNC(=O)CC(C)C)C(=O)N[C@@H](C)C(=O)O	Active		
O=C(C[n+]1ccc2ccccc2c1)c1ccc2ccc3ccccc3c2c1		25	
CSCC[C@H](NC(=O)[C@@H](NC(=O)[C@H](CCCCNC(C)=S)NC(=O)[C@H](CC(=O)O)NC(=O)[C@@H](N)CO)[C@@H](C)O)C(=O)O (H-SD[Lys(Thioacetyl)]TM-OH)	35%		
CC(=S)NCCCC[C@H](NC(=O)OCc1ccccc1)C(=O)Nc1ccccc1	36%		
CN1C[C@H](C(=O)N[C@]2(C)O[C@@]3(O)[C@@H]4CCCN4C(=O)[C@H](Cc4ccccc4)N3C2=O)C=C2c3cccc4[nH]cc(c34)C[C@H]21		25	
O=C1c2ccccc2C(=O)c2c1ccc(N1C(=O)c3ccccc3C1=O)c2-c1c(N2C(=O)c3ccccc3C2=O)ccc2c1C(=O)c1ccccc1C2=O		25	
Nc1cc2c(nc3c4ccccc4c(N)cc3[n+]2-c2cccc3ccccc23)c2ccccc12		25	
CC(=[Se])NCCCC[C@H](NC(=O)OCc1ccccc1)C(=O)Nc1ccccc1	62%		285
CC(=O)N[C@@H](C)C(=O)N[C@@H](CCCCNC(=O)C=C(C)C)C(=O)N[C@@H](C)C(=O)O	26%		
CSCC[C@H](NC(=O)[C@H](CC(C)C)NC(=O)[C@H](CCCCNC(C)=S)NC(=O)[C@H](CCCCN)NC(=O)[C@H](C)N)C(=O)O (H-AK[Lys(Thioacetyl)]LM-OH)	91%		47
O=C1c2ccccc2C(=O)c2c(Nc3cc4c5c(ccc6c7ccc8c9c(cc(Nc%10cccc%11c%10C(=O)c%10ccccc%10C%11=O)c(c3c56)c97)-c3ccccc3C8=O)C(=O)c3ccccc3-4)cccc21		25	
CC(=O)N[C@@H](C)C(=O)N[C@@H](CCCCNC(C)=S)C(=O)N[C@@H](C)C(=O)O	54%		
CC(=S)NCCCC[C@H](NC(=O)CCc1ccccc1)C(=O)N[C@@H](C)C(=O)O	Active		
CSCC[C@H](NC(=O)[C@H](CC(C)C)NC(=O)[C@H](CCCCNC(C)=S)NC(=O)[C@H](CCCCN)NC(=O)[C@@H](N)Cc1cnc[nH]1)C(=O)O (H-HK[Lys(Thioacetyl)]LM-OH)	62%		78
Nc1cc2c(nc3c4ccccc4ccc3[n+]2-c2cccc3ccccc23)c2ccccc12		25	
CC(=O)N[C@@H](C)C(=O)N[C@@H](CCCCNC(=S)CC(C)C)C(=O)N[C@@H](C)C(=O)O	Active		
